From ChEMBL document CHEMBL2390839, “Di-alkylated paromomycin derivatives: targeting the membranes of gram positive pathogens that cause skin infections” (Bioorg Med Chem, 2013)
≈ marks a conversion by molar mass, not a printed value. Calls of active or inactive are those of the source. No cut-off for these calls is given here.

Columns and labels:
[1] = system: Streptococcus pyogenes; assay: Antibacterial activity against Streptococcus pyogenes serotype M1T1 assessed as growth inhibition after 24 hrs by MTT assay; assay type: functional; details: serotype M1T1, 24 h
Procedure, shortened: (§1)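 Starter cultures were grown 24 h at 37 °C, 5% CO2, aerobic, then diluted in fresh medium to OD600 0.004. Twofold serial dilutions started at 64 µg/mL. After 24 h of incubation, MTT (1 mg/mL solution) was added and plates were incubated 2 h more at 37 °C. MIC was taken as the lowest concentration with no growth. Two independent experiments were run, each in triplicate.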

[2] = Antibacterial activity against Streptococcus pyogenes serotype M5 assessed as growth inhibition after 24 hrs by MTT assay; assay type: functional; procedure, shortened: as §1
[3] = system: Staphylococcus epidermidis; assay: Antibacterial activity against Staphylococcus epidermidis ATCC 12228 assessed as cell surface wrinkling at 1 ug/mL after 1 hr by scanning electron microscopic analysis; assay type: functional, organism-based
Procedure, shortened: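 S. epidermidis ATCC12228 grown 4 h at 37 °C, aerobic, to OD600 0.2. Cells washed in PBS pH 7.4 and resuspended to OD600 1.0. Treated with 1 µg/mL for 1 h at 37 °C, then diluted twofold. Washed, fixed overnight at 4 °C in 2.5% glutaraldehyde/PBS, dehydrated through graded ethanol, vacuum-dried, Pd-Au coated and imaged by SEM. Compared against untreated cells.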

[4] = Antibacterial activity against biofilm-positive Staphylococcus epidermidis RP62A ATCC 35984 assessed as growth inhibition after 24 hrs by MTT assay; assay type: functional; details: ATCC 35984, 24 h; procedure, shortened: as §1
[5] = system: Streptococcus pyogenes; assay: Antibacterial activity against glossy colony producing Streptococcus pyogenes assessed as growth inhibition after 24 hrs by MTT assay; assay type: functional; procedure, shortened: as §1
[6] = system: Staphylococcus epidermidis; assay: Antibacterial activity against biofilm-negative Staphylococcus epidermidis ATCC 12228 assessed as growth inhibition after 24 hrs by MTT assay; assay type: functional; details: ATCC 12228, 24 h; procedure, shortened: as §1
[7] = Antibacterial activity against Streptococcus pyogenes serotype M3 assessed as growth inhibition after 24 hrs by MTT assay; assay type: functional; procedure, shortened: as §1
[8] = system: Staphylococcus aureus; assay: Antibacterial activity against Staphylococcus aureus Cowan ATCC 12598 assessed as growth inhibition after 24 hrs by MTT assay; assay type: functional; details: Cowan ATCC 12598, 24 h
Procedure, shortened: (§2)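 Starter cultures grown 24 h at 37 °C, 5% CO2, aerobic, then diluted in fresh medium to OD600 0.004. Twofold serial dilutions from 64 µg/mL, 24 h incubation. MTT (1 mg/mL solution) added, then 2 h at 37 °C. MIC = lowest concentration with no visible growth. Two independent experiments, each in triplicate.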

[9] = Antibacterial activity against Streptococcus pyogenes serotype M2 assessed as growth inhibition after 24 hrs by MTT assay; assay type: functional; procedure, shortened: as §1
[10] = system: Streptococcus pyogenes; assay: Antibacterial activity against Streptococcus pyogenes JRS75 assessed as growth inhibition after 24 hrs by MTT assay; assay type: functional; details: JRS75, 24 h; procedure, shortened: as §1
[11] = system: Streptococcus pyogenes; assay: Antibacterial activity against Streptococcus pyogenes serotype T5 assessed as growth inhibition after 24 hrs by MTT assay; assay type: functional; details: serotype T5, 24 h; procedure, shortened: as §1
[12] = system: Staphylococcus aureus; assay: Antibacterial activity against Staphylococcus aureus NCTC 6571 assessed as growth inhibition after 24 hrs by MTT assay; assay type: functional; details: NCTC 6571, 24 h; procedure, shortened: as §2
[13] = system: Streptococcus pyogenes; assay: Antibacterial activity against Streptococcus pyogenes serotype M24 assessed as growth inhibition after 24 hrs by MTT assay; assay type: functional; details: serotype M24, 24 h; procedure, shortened: as §1
[14] = system: Streptococcus pyogenes; assay: Antibacterial activity against Streptococcus pyogenes MGAS9429 assessed as growth inhibition after 24 hrs by MTT assay; assay type: functional; details: MGAS9429, 24 h; procedure, shortened: as §1
[15] = system: Staphylococcus aureus; assay: Antibacterial activity against methicillin-resistant Staphylococcus aureus assessed as growth inhibition after 24 hrs by MTT assay; assay type: functional; procedure, shortened: as §2
[16] = Hemolytic activity in rat RBC assessed as hemoglobin release at 256 ug/mL after 1 hr by microplate reader analysis relative to control; assay type: ADME, cell-based, Erythrocyte; details: red blood cells (RBC), read-out: Activity
Procedure, shortened: (§3)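 Rat RBCs (2% w/w) were exposed to compound for 1 h at 37 °C, 5% CO2, using twofold dilutions from 256 µg/mL. PBS served as the negative control and 1% w/v Triton X-100 as the 100% lysis control. After centrifugation (2000 rpm, 10 min), supernatant absorbance was read at 550 nm and expressed as % hemoglobin release relative to Triton. Assays were run in triplicate, averaged over blood from at least two rats.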

[17] = Hemolytic activity in rat RBC assessed as hemoglobin release at 16 ug/mL after 1 hr by microplate reader analysis relative to control; assay type: ADME, cell-based, Erythrocyte; details: red blood cells (RBC), read-out: Activity; procedure, shortened: as §3
[18] = Hemolytic activity in rat RBC assessed as hemoglobin release at 128 ug/mL after 1 hr by microplate reader analysis; assay type: ADME, cell-based; details: erythrocyte; procedure, shortened: as §3
[19] = Hemolytic activity in rat RBC assessed as hemoglobin release at 32 ug/mL after 1 hr by microplate reader analysis relative to control; assay type: ADME, cell-based, Erythrocyte; details: red blood cells (RBC), read-out: Activity; procedure, shortened: as §3
[20] = Hemolytic activity in rat RBC assessed as hemoglobin release at 64 ug/mL after 1 hr by microplate reader analysis; assay type: ADME, cell-based; details: erythrocyte
Procedure, shortened: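 Rat RBCs (2% w/w) incubated 1 h at 37 °C, 5% CO2 with twofold dilutions starting at 256 µg/mL. PBS served as negative control and 1% w/v Triton X100 as the 100% lysis control. After centrifugation (2000 rpm, 10 min), supernatant absorbance read at 550 nm. Hemoglobin release expressed as % of Triton. Triplicates, with blood from at least two rats.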

[21] = Ratio of gramicidin D activity to compound activity for hemolysis of rat RBC up to 256 ug/mL after 1 hrs; assay type: ADME, cell-based; details: erythrocyte

Row | Compound | MIC [1] | MIC [2] | MIC [4] | MIC [5] | MIC [6] | MIC [7] | MIC [8] | MIC [9] | MIC [10] | MIC [11] | MIC [12] | MIC [13] | MIC [14] | MIC [15] | hemolysis at 1 h, 256 ug/mL [16] | hemolysis at 1 h, 16 ug/mL [17] | Activity [18] | other results
1 | NC[C@@H]1O[C@H](O[C@H]2[C@@H](O)[C@H](O[C@@H]3[C@@H](O)[C@H](N)C[C@H](N)[C@H]3O[C@H]3O[C@H](CO)[C@@H](O)[C@H](O)[C@H]3N)O[C@@H]2CO)[C@H](N)[C@@H](O)[C@@H]1O [PAROMOMYCIN] | 64 µg/mL (≈ 104 µM) | 32 µg/mL (≈ 52 µM) | > 64 µg/mL | 64 µg/mL (≈ 104 µM) | 2 µg/mL (≈ 3.25 µM) | 32 µg/mL (≈ 52 µM) | 16 µg/mL (≈ 26 µM) | 64 µg/mL (≈ 104 µM) | 64 µg/mL (≈ 104 µM) | 16 µg/mL (≈ 26 µM) | > 64 µg/mL | 64 µg/mL (≈ 104 µM) | > 64 µg/mL | > 64 µg/mL | – | – | – | Activity [3]: Active
2 | CCCCCCSC[C@H]1O[C@H](O[C@H]2[C@H](O[C@@H]3O[C@H](CSCCCCCC)[C@@H](O[C@H]4O[C@@H](CN)[C@@H](O)[C@H](O)[C@H]4N)[C@H]3O)[C@@H](O)[C@H](N)C[C@@H]2N)[C@H](N)[C@@H](O)[C@@H]1O | 16 µg/mL (≈ 19.6 µM) | 8 µg/mL (≈ 9.8 µM) | 16 µg/mL (≈ 19.6 µM) | 8 µg/mL (≈ 9.8 µM) | 8 µg/mL (≈ 9.8 µM) | 4 µg/mL (≈ 4.9 µM) | 64 µg/mL (≈ 78.4 µM) | 8 µg/mL (≈ 9.8 µM) | 8 µg/mL (≈ 9.8 µM) | 4 µg/mL (≈ 4.9 µM) | 32 µg/mL (≈ 39.2 µM) | 8 µg/mL (≈ 9.8 µM) | 8 µg/mL (≈ 9.8 µM) | > 64 µg/mL | 3.4% | 0% | Toxic | –
3 | CCCCCCCSC[C@H]1O[C@H](O[C@H]2[C@H](O[C@@H]3O[C@H](CSCCCCCCC)[C@@H](O[C@H]4O[C@@H](CN)[C@@H](O)[C@H](O)[C@H]4N)[C@H]3O)[C@@H](O)[C@H](N)C[C@@H]2N)[C@H](N)[C@@H](O)[C@@H]1O | 4 µg/mL (≈ 4.74 µM) | 4 µg/mL (≈ 4.74 µM) | 4 µg/mL (≈ 4.74 µM) | 4 µg/mL (≈ 4.74 µM) | 4 µg/mL (≈ 4.74 µM) | 2 µg/mL (≈ 2.37 µM) | 16 µg/mL (≈ 19 µM) | 2 µg/mL (≈ 2.37 µM) | 4 µg/mL (≈ 4.74 µM) | 4 µg/mL (≈ 4.74 µM) | 8 µg/mL (≈ 9.48 µM) | 4 µg/mL (≈ 4.74 µM) | 4 µg/mL (≈ 4.74 µM) | 16 µg/mL (≈ 19 µM) | 30.4% | 0% | Toxic | hemolysis at 1 h, 32 ug/mL [19]: 3.6%; Activity [20]: Toxic; Ratio [21]: 2
